Data as given in ChEMBL document CHEMBL1127619, “Synthesis of naltrexone-derived delta-opioid antagonists. Role of conformation of the delta address moiety” (J Med Chem, 1994).

Key:
[1] = organism: Mus musculus; assay: Antagonism of antinociceptive effect of delta 1 selective agonist DPDPE in mice (control); type: functional
Outline: (§1)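 Mouse tail-flick assay; agonist given icv without antagonist pretreatment, timed so its peak effect fell at the centre of the observation period. Control ED50 derived, expressed as nmol/mouse for DPDPE and DSLET and as µmol/kg for morphine and U50488.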

[2] = tested on: Mus musculus; assay: Antagonism of antinociceptive effect of delta 1 selective agonist DPDPE in mice, icv (treated); type: functional; details: central
[3] = organism: Mus musculus; assay: Antagonism of antinociceptive effect of kappa receptor selective agonist U-50,488 in mice (control); type: functional; outline: as §1
[4] = tested on: Mus musculus; assay: Antagonism of antinociceptive effect of kappa receptor selective agonist U-50,488 in mice, icv (treated); type: functional; details: central
Outline: (§2)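 Mice received 2 nmol antagonist icv, timed with the icv agonist so the antagonist peak (20 min) coincided with the centre of the tail-flick observation period. Treated ED50 is in nmol/mouse for DPDPE and DSLET and in µmol/kg for morphine and U50488. ED50 ratio is treated over control.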

[5] = organism: Mus musculus; assay: Antagonism of antinociceptive effect of mu receptor selective agonist morphine in mice (control); type: functional; outline: as §1
[6] = tested on: Mus musculus; assay: Antagonism of antinociceptive effect of mu receptor selective agonist morphine in mice, icv (treated); type: functional; details: central; outline: as §2
[7] = target: Kappa-type opioid receptor (Cavia porcellus, UniProt P41144); assay: Tested for binding activity against kappa opioid receptor using [3H]U-69593 ligand
Outline: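 Guinea pig brain membranes; competition of test ligand against the tritiated radioligand selective for each site: [3H]DPDPE (δ1), [3H]U69593 (κ), [3H]DAMGO (μ). Ki values derived from the competition curves.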

[8] = target: T1, Delta-type opioid receptor (Rattus norvegicus, UniProt P33533); assay: Tested for binding activity against delta opioid receptor using [3H]naltridole ligand
[9] = tested on: Mus musculus; assay: Antagonism of antinociceptive effect of delta 2 selective agonist DSLET in mice, icv (treated); type: functional; details: central
[10] = organism: Mus musculus; assay: Antagonism of antinociceptive effect of delta 2 selective agonist DSLET in mice (control); type: functional; outline: as §1
[11] = target: Kappa-type opioid receptor (Cavia porcellus) (UniProt P41144); details: 100 nM
[12] = target: Mu-type opioid receptor (Cavia porcellus) (UniProt P97266); details: 100 nM
[13] = target: Delta-type opioid receptor (Mus musculus) (UniProt P32300); details: 100 nM
[14] = target: Kappa-type opioid receptor (Cavia porcellus) (UniProt P41144); details: 100 nM; remark: listed apart in the source
[15] = target: T1, Delta-type opioid receptor; assay: Tested for binding activity against delta1 opioid receptor using [3H]DPDPE ligand

Sequence of Delta-type opioid receptor (Mus musculus) (P32300 whole entry): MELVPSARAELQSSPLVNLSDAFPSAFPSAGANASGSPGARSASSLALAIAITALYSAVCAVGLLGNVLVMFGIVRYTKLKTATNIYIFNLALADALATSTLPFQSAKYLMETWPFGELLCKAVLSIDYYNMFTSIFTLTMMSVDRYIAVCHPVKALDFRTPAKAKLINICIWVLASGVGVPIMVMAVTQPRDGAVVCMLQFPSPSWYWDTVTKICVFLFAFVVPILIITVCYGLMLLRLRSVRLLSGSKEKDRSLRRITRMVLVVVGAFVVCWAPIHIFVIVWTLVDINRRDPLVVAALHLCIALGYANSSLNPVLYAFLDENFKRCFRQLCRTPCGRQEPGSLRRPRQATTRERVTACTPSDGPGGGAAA
Sequence of Mu-type opioid receptor (Cavia porcellus) (P97266 whole entry): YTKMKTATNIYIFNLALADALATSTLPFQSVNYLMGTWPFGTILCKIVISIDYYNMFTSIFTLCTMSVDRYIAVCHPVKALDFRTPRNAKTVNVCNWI
Sequence of Kappa-type opioid receptor (Cavia porcellus) (P41144 whole entry): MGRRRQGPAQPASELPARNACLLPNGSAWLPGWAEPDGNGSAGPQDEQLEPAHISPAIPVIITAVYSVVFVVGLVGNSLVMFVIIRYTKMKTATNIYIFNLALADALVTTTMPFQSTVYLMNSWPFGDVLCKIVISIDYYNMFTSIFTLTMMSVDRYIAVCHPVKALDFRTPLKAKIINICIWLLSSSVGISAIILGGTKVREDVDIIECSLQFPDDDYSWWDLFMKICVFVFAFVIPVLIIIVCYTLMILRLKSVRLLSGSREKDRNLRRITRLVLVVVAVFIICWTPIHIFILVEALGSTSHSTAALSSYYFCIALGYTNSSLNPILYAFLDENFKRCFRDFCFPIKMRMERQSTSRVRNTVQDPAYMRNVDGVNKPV
Sequence of Kappa-type opioid receptor (P41144 whole entry): as above
T1 sequence (P33533 whole entry): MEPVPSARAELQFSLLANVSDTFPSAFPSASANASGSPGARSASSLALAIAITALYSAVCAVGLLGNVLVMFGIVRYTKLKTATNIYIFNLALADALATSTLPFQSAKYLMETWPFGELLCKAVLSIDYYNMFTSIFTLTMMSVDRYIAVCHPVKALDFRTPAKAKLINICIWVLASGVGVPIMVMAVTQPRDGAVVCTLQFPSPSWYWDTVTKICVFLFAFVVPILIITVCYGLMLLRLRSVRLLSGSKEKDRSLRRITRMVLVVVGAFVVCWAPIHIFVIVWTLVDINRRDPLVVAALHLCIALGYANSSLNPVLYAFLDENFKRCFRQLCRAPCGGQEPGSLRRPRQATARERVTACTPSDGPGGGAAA

In the case of `O=C1[C@@H]2Oc3c(O)ccc4c3[C@@]23CCN(CC2CC2)[C@H](C4)[C@]3(O)CC12Cc1ccccc1C2`, the ED50 [1] is reported as 6.4 uM mouse-1, the ED50 [2] is reported as 46.3 µmol/kg and the ED50 [3] is reported as 8.6 uM mouse-1. It also gave an ED50 [4] of 12.2 µmol/kg, an ED50 [5] of 6.9 uM mouse-1 and an ED50 [6] of 21.1 µmol/kg. The Ki [7] was 12.5 nM, the Ki [8] was 0.047 nM and the ED50 [9] was 2.8 µmol/kg. It also gave an ED50 [10] of 0.7 uM mouse-1, a Ke [11] of 105 nM and a Ke [12] of 4.2 nM. For the same compound, the Ke [13] was 0.78 nM.

Compound `Oc1ccc2c3c1O[C@H]1[C@@H](Nc4ccccc4)CC[C@@]4(O)[C@@H](C2)N(CC2CC2)CC[C@]314` has a Ki [7] of 2.2 nM, a Ke [14] of 100 nM and a Ke [12] of 3.2 nM. The Ke [13] was 8.8 nM.

With `O=C1/C(=C/c2ccccc2)C[C@@]2(O)[C@H]3Cc4ccc(O)c5c4[C@@]2(CCN3CC2CC2)[C@H]1O5` [BNTX] the Ki [7] was 5.9 nM, the Ke [14] was 100 nM and the Ke [12] was 8.3 nM. For the same compound, the Ke [13] was 2.9 nM.

Compound `Oc1ccc2c3c1O[C@H]1[C@H](Nc4ccccc4)CC[C@@]4(O)[C@@H](C2)N(CC2CC2)CC[C@]314` has a Ki [7] of 2.2 nM, a Ke [14] of 6 nM and a Ke [12] of 1.3 nM. The Ke [13] was 100 nM.

Work on `Oc1ccc2c3c1O[C@H]1C4(CC[C@@]5(O)[C@@H](C2)N(CC2CC2)CC[C@]315)Oc1ccccc1O4` yielded a Ki [7] of 25 nM and a Ke [12] of 40 nM.

Compound `O=C1/C(=C\c2ccccc2)C[C@@]2(O)[C@H]3Cc4ccc(O)c5c4[C@@]2(CCN3CC2CC2)[C@H]1O5` has a Ki [7] of 66 nM, a Ke [14] of 53 nM and a Ke [13] of 24 nM.

Compound `O=C1[C@@H](Cc2ccccc2)C[C@@]2(O)[C@H]3Cc4ccc(O)c5c4[C@@]2(CCN3CC2CC2)[C@H]1O5` has a Ki [7] of 25 nM, a Ke [12] of 21 nM and a Ke [13] of 1.5 nM.

`Oc1ccc2c3c1O[C@H]1c4[nH]c5ccccc5c4C[C@@]4(O)[C@@H](C2)N(CC2CC2)CC[C@]314` [NALTRINDOLE] showed a Ki [15] of 0.0072 nM.
